Holding throughout (format): functional, Hippocampal neurone
A short description of assay [1]: Induction of neurite outgrowth in rat hippocampal neurons assessed as neurite total length at 250 ng/ml after 48 hrs relative to control. In a few lines:
(§1)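 E18 rat hippocampal neurons were plated on PDL at 1800 cells/well in NbActive4, adhered 2 h, then treated with compound prediluted in medium at 4× final for 48 h. Cells were fixed, stained for βIII-tubulin, imaged and auto-traced. Mean neurite total length is a percentage of DMSO vehicle wells on the same plate. ML-7 was the positive control and plates with Z-factor >0.5 were accepted.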

Assay [2] in a line: Induction of neurite outgrowth in rat hippocampal neurons assessed as neurite total length at 62.5 ng/ml after 48 hrs relative to control. In a few lines: as §1
Assay [3] is described as follows: Induction of neurite outgrowth in rat hippocampal neurons assessed as neurite total length at 31.25 ng/ml after 48 hrs relative to control. In a few lines: as §1
Assay [4] can be described thus: Induction of neurite outgrowth in rat hippocampal neurons assessed as neurite total length at 125 ng/ml after 48 hrs relative to control. In a few lines:
as §1

Assay [5] can be described thus: Induction of neurite outgrowth in rat hippocampal neurons assessed as neurite total length at 500 ng/ml after 48 hrs relative to control. The procedure, abridged: as §1
The nature of assay [6]: Induction of neurite outgrowth in rat hippocampal neurons assessed as neurite total length at 15.625 ng/ml after 48 hrs relative to control. The procedure, abridged: as §1
Assay [7] can be described thus: Induction of neurite outgrowth in rat hippocampal neurons assessed as neurite total length after 48 hrs. The procedure, abridged: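 Dissociated E18 rat hippocampal neurons were seeded on PDL-coated plates at 1800 cells/well in NbActive4 and allowed to adhere 2 h. Compounds were prediluted in medium at 4× final and added, then cells were grown 48 h (2 DIV). Wells were fixed, immunostained for βIII-tubulin and imaged by automated tracing. ED200% and ED300% values were linearly interpolated from dose-response curves of mean neurite total length.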

On to `CC(C)C[C@@H]1CN(CCCC[C@H]2CNC(CCCc3ccccc3)=N2)C(=S)N1CC1CCC(C)CC1` (stereo partly specified), for which the Activity in assay [1] is reported as 240%; in assay [2] it was 246.7%; in assay [3] it was 197%; in assay [4] it was 256.9%; in assay [5], 224.4%; in assay [6] it was 144.9%. In assay [7], the ED200 stood at 25 nM. Moreover, the ED300 in assay [7] is given as 461 nM.
With `CC1CCC(CN2C(=S)N(CCCC[C@H]3CNC(CCCc4ccccc4)=N3)C[C@H]2c2ccccc2)CC1` (stereo partly specified), the Activity is listed as 244.7% in assay [1]; 237.5% in assay [2]; 174.3% in assay [3]; 269.1% in assay [4]; 221.2261% in assay [5]; 184.9% in assay [6]. The ED200 in assay [7] is reported as 17 nM. Besides, the ED300 in assay [7] is more than 471 nM.

The record behind these values is ChEMBL document CHEMBL4266015, “Scaffold Ranking and Positional Scanning Identify Novel Neurite Outgrowth Promoters with Nanomolar Potency” (2018).
